Measurements: ChEMBL document CHEMBL1131243, “Structure-activity relationships of the 7-substituents of 5,4'-diamino-6,8,3'-trifluoroflavone, a potent antitumor agent” (J Med Chem, 1998)

Legend:
HeLa = assay: In vitro cytotoxicity against HeLa S3 cell lines, treated for 3 days then uptake of neutral red dye was measured; assay type: functional, cell-based; conditions: Homo sapiens, 72 h
Mus musculus [1] = assay: Compound was tested for percentage Body weight change in vivo against MCF-7 cells implanted into Nude Mice, Dosage 25(mg/kg); assay type: functional, MCF7
Procedure, shortened: (§1)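 Female nude mice carried MCF-7 implants, with tumor growth stimulated by estradiol propionate given on the first dosing day. Mice with tumors of 25–200 mm³ were selected 20 days after transplantation (n = 5). Compound was given orally on days 0–4 and 7–11. Tumor length and width were measured on days 0, 4, 7, 11, 14 and 18. T/C is V/V0 treated over control; body weight change in %.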

Mus musculus [2] = assay: Ratio of tumor growth rate of the drug-treated group relative to that of the control group at a dosw of 25 mg/kg; assay type: functional; procedure, shortened: as §1
MCF7 = assay: In vitro cytotoxicity against MCF-7 cell lines, treated for 3 days then uptake of neutral red dye was measured; assay type: functional, cell-based; conditions: Homo sapiens, MCF7, 72 h
Mus musculus [3] = assay: Compound was tested for percentage Body weight change in vivo against MCF-7 cells implanted into Nude Mice, Dosage 50(mg/kg); assay type: functional, MCF7; procedure, shortened: as §1
Mus musculus [4] = assay: Ratio of tumor growth rate of the drug-treated group relative to that of the control group at a dose of 25 mg/kg; assay type: functional; procedure, shortened: as §1
Mus musculus [5] = assay: Ratio of tumor growth rate of the drug-treated group relative to that of the control group at a dose of 50 mg/kg; assay type: functional; procedure, shortened: as §1
HeLa S3 (Homo sapiens) = assay: Compound was tested for in vitro Cytotoxicity against HeLa S3 cell lines which were treated for 3 days and uptake of neutral red dye was measured; conditions: HeLa S3, 72 h
Mus musculus [6] = assay: Compound was tested for percentage Body weight change in vivo against MCF-7 cells implanted into Nude Mice, Dosage 12.5(mg/kg); assay type: functional, MCF7; procedure, shortened: as §1
Mus musculus [7] = assay: Ratio of tumor growth rate of the drug-treated group relative to that of the control group at a dose of 12.5 mg/kg; assay type: functional; procedure, shortened: as §1
Mus musculus [8] = assay: Ratio of tumor growth rate of the drug-treated group relative to that of the control group at a dosw of 50 mg/kg; assay type: functional; procedure, shortened: as §1
Mus musculus [9] = assay: Compound was tested for percentage Body weight change in vivo against MCF-7 cells implanted into Nude Mice, Dosage 25 (mg/kg); assay type: functional, MCF7; procedure, shortened: as §1
Mus musculus [10] = assay: Compound was tested for percentage Body weight change in vivo against MCF-7 cells implanted into Nude Mice, Dosage 3.1(mg/kg); assay type: functional, MCF7; procedure, shortened: as §1
Mus musculus [11] = assay: Compound was tested for percentage Body weight change in vivo against MCF-7 cells implanted into Nude Mice, Dosage 6.3(mg/kg); assay type: functional, MCF7; procedure, shortened: as §1
Mus musculus [12] = assay: Ratio of tumor growth rate of the drug-treated group relative to that of the control group at a dose of 6.3 mg/kg; assay type: functional; procedure, shortened: as §1
Mus musculus [13] = assay: Ratio of tumor growth rate of the drug-treated group relative to that of the control group at a dose of 3.1 mg/kg; assay type: functional; procedure, shortened: as §1
Mus musculus [14] = assay: Ratio of tumor growth rate of the drug-treated group relative to that of the control group at a dosw of 6.3 mg/kg; assay type: functional; procedure, shortened: as §1
Mus musculus [15] = assay: Compound was tested for percentage Body weight change in vivo against MCF-7 cells implanted into Nude Mice, Dosage (mg/kg); assay type: functional, MCF7; procedure, shortened: as §1
Mus musculus [16] = assay: Compound was tested for percentage Body weight change in vivo against MCF-7 cells implanted into Nude Mice, Dosage 50 (mg/kg); assay type: functional, MCF7; procedure, shortened: as §1
Mus musculus [17] = assay: Compound was tested for percentage Body weight change in vivo against MCF-7 cells implanted into Nude Mice, Dosage 63(mg/kg); assay type: functional, MCF7; conditions: in the assay text read “Dosage 6.3(mg/kg)” for “Dosage 63(mg/kg)”; procedure, shortened: as §1
Mus musculus [18] = assay: Ratio of tumor growth rate of the drug-treated group relative to that of the control group at a dosw of 63 mg/kg; assay type: functional; conditions: dose 6.3 mg/kg; in the assay text read “6.3 mg/kg” for “63 mg/kg”; procedure, shortened: as §1

| SMILES | IC50 (HeLa) [µM] | IC50 (MCF7) [µM] | further results |
| --- | --- | --- | --- |
| CN(C)CCC(=O)OCc1c(F)c(N)c2c(=O)cc(-c3ccc(N)c(F)c3)oc2c1F | 11 | 0.019 | Body weight change (Mus musculus [1]): -12%; T/C min (Mus musculus [2]): 4.1% |
| CN(C)CCCC(=O)OCc1c(F)c(N)c2c(=O)cc(-c3ccc(N)c(F)c3)oc2c1F | 4.5 | 0.029 | Body weight change (Mus musculus [1]): -8.4%; T/C min (Mus musculus [2]): 15% |
| Nc1ccc(-c2cc(=O)c3c(N)c(F)c(CO)c(F)c3o2)cc1F | 24 | 0.062 | Body weight change (Mus musculus [3]): -6.7%; Body weight change (Mus musculus [1]): -4%; T/C min (Mus musculus [4]): 17%; T/C min (Mus musculus [5]): 1.6% |
| CCCCc1c(F)c(N)c2c(=O)cc(-c3ccc(N)c(F)c3)oc2c1F | > 100 | 8.8 | – |
| CS(=O)(=O)c1c(F)c(N)c2c(=O)cc(-c3ccc(N)c(F)c3)oc2c1F | > 100 | > 10 | – |
| CCCCCC(=O)NCc1c(F)c(N)c2c(=O)cc(-c3ccc(N)c(F)c3)oc2c1F | – | 0.34 | Body weight change (Mus musculus [3]): 0%; T/C min (Mus musculus [5]): 76%; IC50 (HeLa S3 (Homo sapiens)): > 100 µM |
| CN(C)c1c(F)c(N)c2c(=O)cc(-c3ccc(N)c(F)c3)oc2c1F | > 100 | 0.039 | Body weight change (Mus musculus [6]): -19%; T/C min (Mus musculus [7]): 39% |
| Nc1ccc(-c2cc(=O)c3c(N)c(F)c(O)c(F)c3o2)cc1F | > 100 | > 10 | – |
| CN(C)Cc1c(F)c(N)c2c(=O)cc(-c3ccc(N)c(F)c3)oc2c1F | 8.9 | 0.072 | Body weight change (Mus musculus [1]): -17%; T/C min (Mus musculus [2]): 16% |
| CSc1c(F)c(N)c2c(=O)cc(-c3ccc(N)c(F)c3)oc2c1F | > 100 | 0.19 | – |
| CN(C)CCCOCc1c(F)c(N)c2c(=O)cc(-c3ccc(N)c(F)c3)oc2c1F | 12 | > 10 | – |
| COCc1c(F)c(N)c2c(=O)cc(-c3ccc(N)c(F)c3)oc2c1F | > 100 | 0.046 | Body weight change (Mus musculus [3]): 0%; T/C min (Mus musculus [8]): 89% |
| COc1c(F)c(N)c2c(=O)cc(-c3ccc(N)c(F)c3)oc2c1F | 34 | 0.1 | – |
| C[S+]([O-])c1c(F)c(N)c2c(=O)cc(-c3ccc(N)c(F)c3)oc2c1F (stereo not given) | > 100 | 2.5 | – |
| Nc1ccc(-c2cc(=O)c3c(N)c(F)cc(F)c3o2)cc1F | > 100 | 0.04 | Body weight change (Mus musculus [9]): -7.4%; T/C min (Mus musculus [4]): 11% |
| Nc1ccc(-c2cc(=O)c3c(N)c(F)c(N)c(F)c3o2)cc1F | 19 | 0.0077 | Body weight change (Mus musculus [10]): 5.7%; Body weight change (Mus musculus [11]): -13%; Body weight change (Mus musculus [6]): -22%; T/C min (Mus musculus [12]): 26%; T/C min (Mus musculus [7]): 18%; T/C min (Mus musculus [13]): 55% |
| [N-]=[N+]=Nc1c(F)c(N)c2c(=O)cc(-c3ccc(N)c(F)c3)oc2c1F | 1.2 | 0.46 | – |
| CCc1c(F)c(N)c2c(=O)cc(-c3ccc(N)c(F)c3)oc2c1F | > 100 | 0.13 | – |

| SMILES | IC50 (HeLa) [µM] | IC50 (MCF7) [µM] | further results |
| --- | --- | --- | --- |
| Nc1ccc(-c2cc(=O)c3c(N)c(F)c(C(=O)O)c(F)c3o2)cc1F | > 100 | > 10 | – |
| CCCCCC(=O)OCc1c(F)c(N)c2c(=O)cc(-c3ccc(N)c(F)c3)oc2c1F | 34 | 0.16 | Body weight change (Mus musculus [11]): -5.9%; Body weight change (Mus musculus [1]): -7.9%; Body weight change (Mus musculus [6]): -8.4%; T/C min (Mus musculus [12]): 27%; T/C min (Mus musculus [7]): 7.9%; T/C min (Mus musculus [4]): 0.8% |
| CCOC(=O)c1c(F)c(N)c2c(=O)cc(-c3ccc(N)c(F)c3)oc2c1F | > 100 | 1.4 | – |
| CN(C)CC(=O)OCc1c(F)c(N)c2c(=O)cc(-c3ccc(N)c(F)c3)oc2c1F | 9.2 | 0.026 | Body weight change (Mus musculus [3]): -11%; Body weight change (Mus musculus [11]): -4.8%; Body weight change (Mus musculus [1]): -9%; T/C min (Mus musculus [14]): 68%; T/C min (Mus musculus [4]): 4%; T/C min (Mus musculus [5]): 1% |
| Nc1ccc(-c2cc(=O)c3c(N)c(F)c(Br)c(F)c3o2)cc1F | > 100 | 0.16 | – |
| CN(C)CCOc1c(F)c(N)c2c(=O)cc(-c3ccc(N)c(F)c3)oc2c1F | 1.5 | 1.4 | – |
| Nc1ccc(-c2cc(=O)c3c(N)c(F)c(Cl)c(F)c3o2)cc1F | > 100 | 0.21 | – |
| CCC(=O)OCc1c(F)c(N)c2c(=O)cc(-c3ccc(N)c(F)c3)oc2c1F | 69 | 0.13 | Body weight change (Mus musculus [15]): -2.4%; T/C min (Mus musculus [4]): 79% |
| CC(=O)OCc1c(F)c(N)c2c(=O)cc(-c3ccc(N)c(F)c3)oc2c1F | 4.9 | 0.026 | Body weight change (Mus musculus [3]): -4.5%; Body weight change (Mus musculus [1]): -5.9%; T/C min (Mus musculus [4]): 6.1%; T/C min (Mus musculus [5]): 11% |
| NCc1c(F)c(N)c2c(=O)cc(-c3ccc(N)c(F)c3)oc2c1F | 8.8 | 0.026 | Body weight change (Mus musculus [16]): -11%; Body weight change (Mus musculus [17]): -5.8%; Body weight change (Mus musculus [1]): -8.5%; T/C min (Mus musculus [8]): 1.1%; T/C min (Mus musculus [4]): 11%; T/C min (Mus musculus [18]): 60% |
| CN(C)CCOCc1c(F)c(N)c2c(=O)cc(-c3ccc(N)c(F)c3)oc2c1F | 4.6 | > 10 | Body weight change (Mus musculus [3]): -7.9%; T/C min (Mus musculus [8]): 57% |
| CCCCCCCCCC(=O)OCc1c(F)c(N)c2c(=O)cc(-c3ccc(N)c(F)c3)oc2c1F | > 100 | 0.1 | Body weight change (Mus musculus [1]): -5%; T/C min (Mus musculus [4]): 13% |
| CCCCCCCCCCCCCCCCCC(=O)OCc1c(F)c(N)c2c(=O)cc(-c3ccc(N)c(F)c3)oc2c1F | > 100 | > 10 | Body weight change (Mus musculus [1]): -4.8%; T/C min (Mus musculus [4]): 20% |
| CCCCCCc1c(F)c(N)c2c(=O)cc(-c3ccc(N)c(F)c3)oc2c1F | 21 | > 10 | – |
| C[N+](C)(C)Cc1c(F)c(N)c2c(=O)cc(-c3ccc(N)c(F)c3)oc2c1F | 32 | 3.1 | – |
| CCCOCc1c(F)c(N)c2c(=O)cc(-c3ccc(N)c(F)c3)oc2c1F | 78 | 1.2 | – |
| CCCCCCOCc1c(F)c(N)c2c(=O)cc(-c3ccc(N)c(F)c3)oc2c1F | > 100 | 7.1 | – |
| Cc1c(F)c(N)c2c(=O)cc(-c3ccc(N)c(F)c3)oc2c1F [AMINOFLAVONE] | > 100 | 0.013 | Body weight change (Mus musculus [11]): -8.7%; Body weight change (Mus musculus [6]): -11%; T/C min (Mus musculus [12]): 55%; T/C min (Mus musculus [7]): 11% |
